The values below come from ChEMBL document CHEMBL1147839, “New highly hydrosoluble and not self-aggregated perylene derivatives with three and four polar side-chains as G-quadruplex telomere targeting agents and telomerase inhibitors” (Bioorg Med Chem Lett, 2007).

Assay [1] is filed under the species Homo sapiens. Description: Inhibition of human telomerase at 2 uM after 2 hrs by TRAP assay. The procedure, abridged: (§1)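 Modified TRAP with TSG4 substrate primer (0.4 μM) and 50 μM dNTPs in TRAP buffer (pH 8.3, 1.5 mM MgCl2, 68 mM KCl, 0.05% Tween 20, 1 mM EGTA). The mix was heated 90 C 10 min, then iced. Drug was preincubated 2 h at 30 C. SKN-Be neuroblastoma cell extract was added for 30 min at 30 C, then phenol/chloroform extraction. PCR (30 cycles) used 32P-TSG4, CXext primer and Taq. Runs done at least three independent times.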

For assay [2], the species on record is Homo sapiens. Put plainly: Inhibition of human telomerase at 5 uM after 2 hrs by TRAP assay. The gist of the method: as §1
Assay [3] is filed under the species Homo sapiens. Description: Inhibition of human telomerase at 10 uM after 2 hrs by TRAP assay. The procedure, abridged: as §1
The species entered for assay [4] is Homo sapiens. Put plainly: Inhibition of human telomerase at 20 uM after 2 hrs by TRAP assay. The procedure, abridged:
as §1

For orientation: inhibition means the change of the read-out against control, counted positive when it falls.

As for `CN(C)CCCNc1cc2c3c(cc(NCCCN(C)C)c4c5ccc6c7c(ccc(c1c34)c75)C(=O)N(CCCN(C)C)C6=O)C(=O)N(CCCN(C)C)C2=O`, the inhibition in the assay listed under Homo sapiens [1] is 12%; in the assay filed under Homo sapiens [2], 47%; in the assay filed under Homo sapiens [3] it was 56%; in the assay listed under Homo sapiens [4], 59%.

With `CN(C)CCCNc1cc2c3c(ccc4c5ccc6c7c(ccc(c1c34)c75)C(=O)N(CCCN(C)C)C6=O)C(=O)N(CCCN(C)C)C2=O`, the inhibition worked out at 24% in the assay filed under Homo sapiens [1], 39% in the assay listed under Homo sapiens [2], 57% in the assay filed under Homo sapiens [3] and 59% in the assay listed under Homo sapiens [4].

For `CN(C)CCCNc1cc2c3c(ccc4c5c(Br)cc6c7c(ccc(c1c34)c75)C(=O)N(CCCN(C)C)C6=O)C(=O)N(CCCN(C)C)C2=O`, the inhibition came out at 18% in the assay listed under Homo sapiens [1], 49% in the assay filed under Homo sapiens [2], 55% in the assay listed under Homo sapiens [3] and 59% in the assay filed under Homo sapiens [4].

With `CN(C)CCCNc1cc2c3c(ccc4c5c(NCCCN(C)C)cc6c7c(ccc(c1c34)c75)C(=O)N(CCCN(C)C)C6=O)C(=O)N(CCCN(C)C)C2=O`, the inhibition in the assay filed under Homo sapiens [1] turned out to be 8%; in the assay listed under Homo sapiens [2], 41%; in the assay filed under Homo sapiens [3], 54%; in the assay filed under Homo sapiens [4], 54%.
